# Test results as given in ChEMBL document CHEMBL1629548, “In vitro activities of tigecycline against clinical isolates of Aeromonas, Vibrio, and Salmonella species in Taiwan” (2008).
# Experiments:
# Vibrio cholerae [1] = assay: Antimicrobial activity against Vibrio cholerae non-O1 assessed as percent tetracyclin-resistant isolate at 0.12 to 16 ug/ml by broth microdilution method; type: functional
# Vibrio cholerae [2] = assay: Antimicrobial activity against Vibrio cholerae non-O1 by broth microdilution method; type: functional
# Summary of the method: (§1)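 Tigecycline MICs for clinical isolates (Taiwan) were determined by broth microdilution over 0.03 to 128 μg/ml. A control strain was included, and its MICs had to fall within the recommended range. Susceptible, intermediate and resistant categories were assigned from the MICs using US FDA and EUCAST breakpoints.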
# Aeromonas hydrophila [3] = assay: Antimicrobial activity against Aeromonas hydrophila assessed as percent tetracyclin-resistant isolate at 0.25 to >16 ug/ml by broth microdilution method; type: functional
# Summary of the method: (§2)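 Tetracycline MICs for clinical isolates were determined by broth microdilution over 0.03 to 128 μg/ml. The reported value is the rate of isolates not susceptible to tetracycline for each species or serogroup.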
# Aeromonas caviae [4] = assay: Antimicrobial activity against Aeromonas caviae assessed as percent tetracyclin-resistant isolate at 0.25 to >16 ug/ml by broth microdilution method; type: functional; summary of the method: as §2
# Aeromonas sobria [5] = assay: Antimicrobial activity against Aeromonas sobria assessed as percent tetracyclin-resistant isolate at 0.25 to >16 ug/ml by broth microdilution method; type: functional; summary of the method: as §2
# Aeromonas hydrophila [6] = assay: Antimicrobial activity against Aeromonas hydrophila by broth microdilution method; type: functional
# Summary of the method: (§3)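 Clinical isolates from Taiwan; tigecycline and tetracycline MICs by broth microdilution per CLSI guidelines, tested over 0.03 μg/ml to 128 μg/ml; a control strain was included.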
# Aeromonas caviae [7] = assay: Antimicrobial activity against Aeromonas caviae by broth microdilution method; type: functional; summary of the method: as §3
# Aeromonas sobria [8] = assay: Antimicrobial activity against Aeromonas sobria by broth microdilution method; type: functional; summary of the method: as §3
# [9] = Antimicrobial activity against Salmonella serotype Choleraesuis assessed as percent tetracyclin-resistant isolate at 1 to >128 ug/ml by broth microdilution method; type: functional, Salmonella enterica subsp. enterica serovar Choleraesuis; summary of the method: as §2
# Salmonella typhimurium [10] = assay: Antimicrobial activity against Salmonella serotype Typhimurium assessed as percent tetracyclin-resistant isolate at 1 to >128 ug/ml by broth microdilution method; type: functional, Salmonella enterica subsp. enterica serovar Typhimurium; summary of the method: as §2
# Salmonella [11] = assay: Antimicrobial activity against Salmonella serogroup O7 assessed as percent tetracyclin-resistant isolate at 1 to >128 ug/ml by broth microdilution method; type: functional; summary of the method: as §2
# Salmonella [12] = assay: Antimicrobial activity against Salmonella serogroup O8 assessed as percent tetracyclin-resistant isolate at 1 to >128 ug/ml by broth microdilution method; type: functional; summary of the method: as §2
# Salmonella [13] = assay: Antimicrobial activity against Salmonella serogroup O9 assessed as percent tetracyclin-resistant isolate at 1 to >128 ug/ml by broth microdilution method; type: functional; summary of the method: as §2
# [14] = Antimicrobial activity against Salmonella serotype Choleraesuis by broth microdilution method; type: functional, Salmonella enterica subsp. enterica serovar Choleraesuis; details: Salmonella enterica; summary of the method: as §1
# Salmonella typhimurium [15] = assay: Antimicrobial activity against Salmonella serotype Typhimurium by broth microdilution method; type: functional, Salmonella enterica subsp. enterica serovar Typhimurium; details: Salmonella enterica; summary of the method: as §3
# Salmonella [16] = assay: Antimicrobial activity against Salmonella serogroup O7 by broth microdilution method; type: functional; summary of the method: as §3
# Salmonella [17] = assay: Antimicrobial activity against Salmonella serogroup O8 by broth microdilution method; type: functional; summary of the method: as §3
# Salmonella [18] = assay: Antimicrobial activity against Salmonella serogroup O9 by broth microdilution method; type: functional; summary of the method: as §3
# Aeromonas sp. [19] = assay: Antimicrobial activity against tetracycline-susceptible Aeromonas sp. isolate by broth microdilution method; type: functional; summary of the method: as §3
# Aeromonas sp. [20] = assay: Antimicrobial activity against tetracycline-nonsusceptible Aeromonas sp. isolate by broth microdilution method; type: functional; summary of the method: as §3
# Vibrio [21] = assay: Antimicrobial activity against tetracycline-susceptible Vibrio sp. Isolate by broth microdilution method; type: functional; summary of the method: as §3
# Vibrio [22] = assay: Antimicrobial activity against tetracycline-nonsusceptible Vibrio sp. Isolate by broth microdilution method; type: functional; summary of the method: as §3
# Salmonella [23] = assay: Antimicrobial activity against tetracycline-susceptible Salmonella sp. Isolate by broth microdilution method; type: functional; summary of the method: as §3
# Salmonella [24] = assay: Antimicrobial activity against tetracycline-nonsusceptible Salmonella sp. Isolate by broth microdilution method; type: functional; summary of the method: as §3
# Aeromonas caviae [25] = assay: Antimicrobial activity against tigecycline-intermediate Aeromonas caviae isolate by broth microdilution method; type: functional; summary of the method: as §3
structure (smiles),measurement,setting,value
CN(C)[C@@H]1C(O)=C(C(N)=O)C(=O)[C@@]2(O)C(O)=C3C(=O)c4c(O)cccc4[C@@](C)(O)[C@H]3C[C@@H]12 [TETRACYCLINE],Activity,Vibrio cholerae [1],8%
same,MIC90,Vibrio cholerae [2],1 µg/mL
same,Activity,Aeromonas hydrophila [3],36%
same,Activity,Aeromonas caviae [4],37%
same,Activity,Aeromonas sobria [5],57%
same,MIC90,Aeromonas hydrophila [6],16 µg/mL
same,MIC90,Aeromonas caviae [7],16 µg/mL
same,MIC90,Aeromonas sobria [8],16 µg/mL
same,Activity,[9],84%
same,Activity,Salmonella typhimurium [10],65%
same,Activity,Salmonella [11],38%
same,Activity,Salmonella [12],71%
same,Activity,Salmonella [13],16%
same,MIC90,[14],> 128 µg/mL
same,MIC90,Salmonella typhimurium [15],> 128 µg/mL
same,MIC90,Salmonella [16],> 128 µg/mL
same,MIC90,Salmonella [17],> 128 µg/mL
same,MIC90,Salmonella [18],> 128 µg/mL
same,MIC,Aeromonas sp. [19],≤ 4 µg/mL
same,MIC,Aeromonas sp. [20],≥ 8 µg/mL
same,MIC,Vibrio [21],≤ 4 µg/mL
same,MIC,Vibrio [22],≥ 8 µg/mL
same,MIC,Salmonella [23],≤ 4 µg/mL
same,MIC,Salmonella [24],≥ 8 µg/mL
same,MIC,Aeromonas caviae [25],> 128 µg/mL
